Calls of active or inactive are those of the source. The calls are words filed in the database; no cut-off is given here.
What was measured:
Rattus norvegicus = assay: Effect on insulin resistance in iv dosed Sprague-Dawley rat assessed as plasma concentration required to show relative HOMA index of 3; assay type: functional, organism-based
[1] = target: Phosphatidylinositol 4,5-bisphosphate 3-kinase catalytic subunit beta isoform (Homo sapiens, UniProt P42338); assay: Inhibition of recombinant human PI3Kbeta using PIP2 as substrate preincubated for 20 mins followed by substrate and ATP addition and measured after 20 mins by biotinylated-PIP3 based alphascreen assay
Chain of Phosphatidylinositol 4,5-bisphosphate 3-kinase catalytic subunit beta isoform (P42338 whole entry, canonical isoform): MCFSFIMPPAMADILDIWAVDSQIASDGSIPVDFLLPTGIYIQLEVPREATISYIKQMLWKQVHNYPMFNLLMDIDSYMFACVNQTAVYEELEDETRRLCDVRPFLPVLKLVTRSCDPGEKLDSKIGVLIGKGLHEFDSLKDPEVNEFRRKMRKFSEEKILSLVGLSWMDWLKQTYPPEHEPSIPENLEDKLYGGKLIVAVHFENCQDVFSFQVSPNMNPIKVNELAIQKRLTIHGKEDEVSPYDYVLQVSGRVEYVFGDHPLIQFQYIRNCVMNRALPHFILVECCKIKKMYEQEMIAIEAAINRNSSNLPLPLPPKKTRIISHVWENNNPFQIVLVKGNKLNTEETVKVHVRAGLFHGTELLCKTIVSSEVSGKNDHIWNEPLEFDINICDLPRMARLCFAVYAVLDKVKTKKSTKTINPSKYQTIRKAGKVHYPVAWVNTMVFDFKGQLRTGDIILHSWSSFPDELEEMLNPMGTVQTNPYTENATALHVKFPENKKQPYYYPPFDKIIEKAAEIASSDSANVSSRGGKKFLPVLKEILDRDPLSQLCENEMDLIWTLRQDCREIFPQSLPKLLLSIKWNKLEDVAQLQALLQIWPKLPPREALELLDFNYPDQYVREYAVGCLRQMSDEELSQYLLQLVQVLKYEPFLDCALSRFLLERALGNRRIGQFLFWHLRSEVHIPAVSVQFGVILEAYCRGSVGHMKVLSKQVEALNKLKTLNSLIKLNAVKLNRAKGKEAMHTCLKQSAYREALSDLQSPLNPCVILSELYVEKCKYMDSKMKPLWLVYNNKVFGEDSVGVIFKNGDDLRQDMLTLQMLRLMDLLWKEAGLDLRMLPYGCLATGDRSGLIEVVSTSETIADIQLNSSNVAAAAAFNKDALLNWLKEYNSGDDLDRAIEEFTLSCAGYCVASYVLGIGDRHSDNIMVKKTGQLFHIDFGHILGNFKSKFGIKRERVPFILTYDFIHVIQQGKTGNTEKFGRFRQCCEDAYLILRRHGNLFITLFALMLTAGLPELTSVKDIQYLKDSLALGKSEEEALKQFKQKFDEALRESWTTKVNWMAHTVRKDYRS

[2] = target: Phosphatidylinositol 4,5-bisphosphate 3-kinase catalytic subunit alpha isoform (Homo sapiens, UniProt P42336); assay: Inhibition of recombinant human PI3Kalpha using PIP2 as substrate preincubated for 20 mins followed by substrate and ATP addition and measured after 20 mins by biotinylated-PIP3 based alphascreen assay
Chain of Phosphatidylinositol 4,5-bisphosphate 3-kinase catalytic subunit alpha isoform (P42336 whole entry, canonical isoform): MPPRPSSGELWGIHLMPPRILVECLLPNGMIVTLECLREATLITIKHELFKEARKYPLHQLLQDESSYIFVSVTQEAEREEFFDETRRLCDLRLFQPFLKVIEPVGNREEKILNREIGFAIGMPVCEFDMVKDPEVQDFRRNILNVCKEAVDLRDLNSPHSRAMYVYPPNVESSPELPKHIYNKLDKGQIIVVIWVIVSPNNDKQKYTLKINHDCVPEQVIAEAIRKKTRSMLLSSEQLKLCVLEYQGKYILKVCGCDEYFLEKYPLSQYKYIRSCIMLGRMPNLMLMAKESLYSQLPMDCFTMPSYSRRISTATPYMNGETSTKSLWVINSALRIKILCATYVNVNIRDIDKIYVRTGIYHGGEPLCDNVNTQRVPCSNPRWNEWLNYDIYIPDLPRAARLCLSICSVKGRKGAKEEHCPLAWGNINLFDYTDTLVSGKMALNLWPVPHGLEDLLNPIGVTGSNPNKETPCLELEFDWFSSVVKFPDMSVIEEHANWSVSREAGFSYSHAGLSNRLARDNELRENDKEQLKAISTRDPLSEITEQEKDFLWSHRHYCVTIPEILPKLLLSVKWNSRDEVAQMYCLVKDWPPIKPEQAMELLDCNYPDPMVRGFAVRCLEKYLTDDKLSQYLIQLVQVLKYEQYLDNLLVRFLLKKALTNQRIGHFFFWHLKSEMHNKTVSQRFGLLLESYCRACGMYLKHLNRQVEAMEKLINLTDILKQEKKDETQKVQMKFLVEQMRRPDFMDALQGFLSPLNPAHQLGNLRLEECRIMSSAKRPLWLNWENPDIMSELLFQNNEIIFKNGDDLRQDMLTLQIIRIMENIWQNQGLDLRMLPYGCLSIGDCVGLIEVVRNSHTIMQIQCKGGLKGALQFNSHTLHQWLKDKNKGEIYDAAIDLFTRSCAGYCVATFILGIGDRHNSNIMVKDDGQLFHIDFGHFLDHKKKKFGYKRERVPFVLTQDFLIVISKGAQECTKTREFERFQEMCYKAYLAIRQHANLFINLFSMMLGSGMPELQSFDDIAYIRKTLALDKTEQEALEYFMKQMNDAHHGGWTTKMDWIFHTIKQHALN

Homo sapiens [3] = species: Homo sapiens; assay: Inhibition of PI3Kalpha/beta/gamma/delta in human platelet rich plasma assessed as reduction in collagen-induced platelet aggregation at 5 uM preincubated for 10 mins followed by collagen addition and measured after 10 mins by light transmission aggregometry; assay type: cell-free; conditions: time 20.0 min
Outline: (§1)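 Venous blood from healthy human donors, citrate-anticoagulated; undiluted platelet-rich plasma tested in an in-house 96-well plate light transmission aggregometry assay. Agonist concentration-response curves run without and with inhibitor. Values are means, n = 4.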

Homo sapiens [4] = species: Homo sapiens; assay: Inhibition of PI3Kalpha/beta/gamma/delta in human platelet rich plasma assessed as reduction in ADP-induced platelet aggregation at 5 uM preincubated for 10 mins followed by ADP addition and measured after 5 mins by light transmission aggregometry; assay type: cell-free; conditions: time 15.0 min; outline: as §1
Homo sapiens [5] = species: Homo sapiens; assay: Inhibition of PI3Kalpha/beta/gamma/delta in human platelet rich plasma assessed as reduction in TRAP-induced platelet aggregation at 5 uM preincubated for 10 mins followed by TRAP addition and measured after 5 mins by light transmission aggregometry; assay type: cell-free; conditions: time 15.0 min; outline: as §1

| Compound | Cp (Rattus norvegicus) [µM] | IC50 [1] [nM] | IC50 [2] [nM] | inhibition (Homo sapiens [3]) | inhibition (Homo sapiens [4]) | inhibition (Homo sapiens [5]) |
| --- | --- | --- | --- | --- | --- | --- |
| CC(=O)Nc1nc(C)c(-c2cnc(Cl)c(NS(C)(=O)=O)c2)s1 | 0.3 | 110 | 10 |  |  |  |
| Cc1cc(C(C)Nc2ccccc2C(=O)O)c2nc(N3CCOCC3)cc(=O)n2c1 (stereo not given) | 30 |  |  |  |  |  |
| COC[C@H]1OC(=O)c2coc3c2[C@@]1(C)C1=C(C3=O)[C@@H]2CCC(=O)[C@@]2(C)C[C@H]1OC(C)=O |  |  |  | Active | Active | Active |
| Cc1cc(F)ccc1Oc1cccc2c(=O)cc(N3CCOCC3)[nH]c12 | > 40 | 160 | 22800 |  |  |  |
